Where “and” joins values, the source holds several entries; their conditions need not be identical. Equal entries are not always repeated.
Key:
JAK3 = conditions: read-out: half maximal inhibitory concentration, JAK3; cited from earlier work
Tyk2 = conditions: read-out: half maximal inhibitory concentration, Tyk2; cited from earlier work
[1] = Urine pharmacokinetics after topical application, QBX1‐2 study; type: in vivo, human
In short: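 Adult atopic dermatitis patients; 5 g ointment to eczematous areas twice daily for 7 days. On day 7, urine collected at 0–4, 4–8, 8–12 and 12–24 h, assayed by LC-MS/MS (LLOQ 25 ng/mL). Amount excreted = sum over intervals of concentration × urine volume. Renal clearance = amount excreted ÷ plasma AUCtau (12-h dosing interval, non-compartmental).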

JAK2 = conditions: read-out: half maximal inhibitory concentration, JAK2; cited from earlier work
[2] = Plasma pharmacokinetics after topical application, QBX1‐2 study; type: in vivo, human
In short: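 Japanese healthy male volunteers or adult atopic dermatitis patients; 5 g ointment to back skin or eczematous areas, either once (removed at 24 h) or twice daily at 12-h intervals for 7 days. Plasma at 0–48 h after single dose; repeated dosing on days 1 and 7 at 0–24 h after morning dose, plus day-4 trough. LC-MS/MS, LLOQ 1 ng/mL (below set to zero); non-compartmental. Tmax as median.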

JAK1 = conditions: read-out: half maximal inhibitory concentration, JAK1; cited from earlier work
[3] = p.o. administration; ref data not published; cited from earlier work

## C[C@H]1CN(C(=O)CC#N)[C@]12CCN(c1ncnc3[nH]ccc13)C2 [JTE‐052]
JAK3
  IC50: […]
Tyk2
  IC50: […]
[1]; human, urine and plasma, topical, 5 g of 3% ointment twice daily
  CL renal: 330 mL/min
[1]; part 1, healthy volunteers, single application of 3% JTE‐052 ointment, 0–48‐h interval, n = 6
  fe (fraction excreted into urine to the applied dose): 0.016% and 0.016 ± 0.007%
[1]; part 2, AD patients, single application of 1% JTE‐052 ointment, 0–48‐h interval, n = 6
  fe (fraction excreted into urine to the applied dose): 0.382% and 0.382 ± 0.341%
[1]; part 2, AD patients, single application of 3% JTE‐052 ointment, 0–48‐h interval, n = 5
  fe (fraction excreted into urine to the applied dose): 0.406% and 0.406 ± 0.508%
[1]; part 3, AD patients, repeated application of 1% JTE‐052 ointment, day 7 after the morning application, 0–12‐h interval, n = 8
  fe (fraction excreted into urine to the applied dose): 0.191% and 0.191 ± 0.174%
[1]; part 3, AD patients, repeated application of 3% JTE‐052 ointment, day 7 after the morning application, 0–12‐h interval, n = 7
  fe (fraction excreted into urine to the applied dose): 0.289% and 0.289 ± 0.136%
JAK2
  IC50: […]
[2]; human, plasma, topical, 5 g of 3% ointment
  AUC(0-t): […]
[2]; human, plasma, topical, 5 g of 3% ointment twice daily
  Tmax: 4 h
[2]; part 2, AD patients, single application of 1% JTE‐052 ointment, all subjects (n = 6)
  JTE‐052 plasma concentrations: […]
[2]; part 3, AD patients, repeated application of 1% JTE‐052 ointment twice daily for 7 days (n = 8)
  JTE‐052 plasma concentrations: […]
[2]; part 3, AD patients, repeated application of 3% JTE‐052 ointment twice daily for 7 days (n = 7), considering trough samples
  JTE‐052 plasma concentrations: […]
JAK1
  IC50: […]
[3]
  half‐life: ~ 4 h

— paper PMC6001687 (The Journal of Dermatology, 2018)
